Reference: ChEMBL document CHEMBL1142275, “Searching for new NO-donor aspirin-like molecules: a new class of nitrooxy-acyl derivatives of salicylic acid” (J Med Chem, 2008)
The source made the active and inactive calls. The rule behind the calls is not given here.

Tests used:
[1] = Lipophilicity, log P of the compound; format: physicochemical; settings: octanol/water
[2] = Chemical stability in aqueous buffer at pH 7.4 after 3 hrs; format: physicochemical; settings: read-out: Stability
In short: (§1)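 10 mM acetonitrile stock added to 0.1 M HCl (pH 1) or 50 mM phosphate buffer pH 7.4 preheated to 37 °C; final compound 250 μM. Held at 37 ± 0.5 °C, aliquots taken at intervals and analysed by RP-HPLC. Value is % compound remaining unchanged at 3 h.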

[3] = Stability in human serum assessed as half life; format: ADME, cell-free
In short: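 Compound from 10 mM acetonitrile stock added to human serum at 37 °C (final 250 μM), incubated at 37 ± 0.5 °C. Aliquots deproteinised with acetonitrile containing 0.1% TFA, sonicated, vortexed, centrifuged 10 min at 2150 g, filtered, then RP-HPLC for parent compound and salicylic acid. First-order hydrolysis; t1/2 in h ± SD.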

[4] = Dissociation constant, pKa of the compound; format: physicochemical
Plasma [5] = assay: Inhibition of collagen-induced platelet aggregation in human plasma in presence of 1H-[1,2,4]oxadiazolo[4,3-a]quinoxalin-1-one; format: functional, cell-free
In short: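 Human PRP prepared by centrifuging citrated blood at 200 g for 20 min. Compounds (vehicle 0.5% DMSO) preincubated 10 min before collagen at 0.8-1.5 μg/mL (submaximal). Light-transmission aggregometry, stirring 1000 rpm, 37 °C, 10 min. sGC inhibitor ODQ at 50 μM. Inhibition relative to control; IC50 by non-linear regression, otherwise % inhibition at 300 μM; ≥5 experiments.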

[6] = Chemical stability in aqueous buffer at pH 1 after 3 hrs; format: physicochemical; settings: read-out: Stability; in short: as §1
Aorta = assay: Vasodilation activity in Wistar rat aorta assessed as relaxation of phenylephrine-induced smooth muscle contraction
Plasma [7] = assay: Inhibition of collagen-induced platelet aggregation in human plasma in presence of 1H-[1,2,4]oxadiazolo[4,3-a]quinoxalin-1-one
Plasma [8] = assay: Inhibition of collagen-induced platelet aggregation in human plasma at 300 uM relative to control
Rattus norvegicus [9] = assay: Toxicity in Wistar rat assessed as lesion index at 120 mg/kg, intragastrically after 3 hrs; format: organism-based; set-up: dose 120 mg/kg, route intragastric; settings: in vivo, po
In short: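 Male Wistar rats, 180-200 g, fasted 24 h with water available. […] Killed after 3 h; stomachs opened along the lesser curvature and glandular mucosa examined under stereomicroscope. Each haemorrhagic lesion rated by greatest length (<1 mm = 1; 1-2 mm = 2; >2 mm = length), then summed as lesion index; mean ± SEM.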

Rattus norvegicus [10] = assay: Antiinflammatory activity against carrageenan-induced paw edema in Wistar rat at 120 mg/kg, intragastrically after 3 hrs; format: functional; settings: route intragastric
In short: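 Conscious rats, edema raised by intraplantar 0.1 ml of 1% carrageenan (in 1% CMC) into right hindpaw. […] Paw volume by water plethysmometer before and 3 h after carrageenan. Inhibition expressed relative to vehicle edema taken as 100. Groups of 6-8 animals; mean ± SEM.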

Compound	logP [1]	remaining at 3 h [2] [%]	half-life [3] [h]	pKa [4]	Activity (Plasma [5])	remaining at 3 h [6] [%]	EC50 (Aorta) [µM]	IC50 (Plasma [7]) [µM]	inhibition at 300 µM (Plasma [8]) [%]	Activity (Rattus norvegicus [9]) [%]	Activity (Rattus norvegicus [10]) [%]
O=C(CCCCC(CO[N+](=O)[O-])O[N+](=O)[O-])Oc1ccccc1C(=O)O (stereo not given)	1.6	> 95	6.25	3.69	inactive	> 85	3.1				
O=C(CCCCO[N+](=O)[O-])Oc1ccccc1C(=O)O	1.6	> 95	0.76	3.69		> 97	21	91			
O=C(CCCC(CO[N+](=O)[O-])O[N+](=O)[O-])Oc1ccccc1C(=O)O (stereo not given)	1.6	> 95	4.87	3.69		> 85	5.8		6.7		
O=C(CCCO[N+](=O)[O-])Oc1ccccc1C(=O)O	1.6	> 95	0.47	3.69		> 97	23	24			
CC(C)(CCC(CO[N+](=O)[O-])O[N+](=O)[O-])C(=O)Oc1ccccc1C(=O)O (stereo not given)	1.6	> 95	15.2	3.69	inactive	> 97	5.3				
O=C(CCCCCCO[N+](=O)[O-])Oc1ccccc1C(=O)O	1.6	> 95	1.19	3.69	inactive	> 97	8.1				
CC(C)(CO[N+](=O)[O-])C(=O)Oc1ccccc1C(=O)O	1.6	> 95	9.03	3.69		> 97	6.2		26		
CC(=O)Oc1ccccc1C(=O)O [ASPIRIN]	1.14	> 90	1.06			> 90				53.5	47
O=C(CCCCCO[N+](=O)[O-])Oc1ccccc1C(=O)O	1.6	> 95	2.03	3.69		> 97	14		27		
O=C(CC(CO[N+](=O)[O-])O[N+](=O)[O-])Oc1ccccc1C(=O)O (stereo not given)	1.6	20	0.28	3.69		> 85	9.2	119			
O=C(CCC(CO[N+](=O)[O-])O[N+](=O)[O-])Oc1ccccc1C(=O)O (stereo not given)	1.6	> 95	4.09	3.69		> 85	8.2		15		
O=C(O)c1ccccc1O [SALICYLIC ACID]		> 90				85					
O=C(CCO[N+](=O)[O-])Oc1ccccc1C(=O)O	1.6	55	0.26	3.69		> 90	37	186			
